Screens from PubChem.
Hits are enriched below; roughly 3.6% of the tested compounds scored in any of these assays.
PfHsp90 set2: growth inhibition of yeast expressing Plasmodium Hsp90 | AID 504621 | 310,000 tested, 0.32% active | inhibition, % at 9.4 µM | S. cerevisiae expressing PfHsp90, BacTiter-Glo ATP, 48 h; yeast lacking PDR1 and PDR3 efflux regulators;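 active = every replicate shows inhibition above about 80%, whatever the replicate mean, limit read from the data; inconclusive = mean inhibition reaches the set limit but some replicate falls short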;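 also: 0% = DMSO neutral controls and 100% = 20 µM radicicol positive controls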
SKKanGAS inh: blocks kanamycin growth of S. pyogenes SKKanGAS strain; BacTiter-Glo, 6 h; inhibition, % at 7.5 µM; 300,000 tested, 1.3% active;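 active = mean replicate score, as percent of positive control median, at least 50; inconclusive = mean below 50 but one replicate at or above 50; inactive = mean and every replicate below 50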;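 also: strain carries kanamycin resistance gene driven by streptokinase promoter and grows in 40 µg/ml kanamycin; loss of luminescence reflects streptokinase promoter inhibition or plain growth inhibition; 0% = median of DMSO wells and 100% = positive control at its reference dose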
HIF activator: HIF pathway transcriptional activation; U2OS HRE-luciferase reporter, luminescence; normalized: DMSO 0%, desferrioxamine 100%; activation, % at 7.5 µM (by protocol); 300,000 tested, 0.32% active; AID 1910;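 active = mean activation of at least 10% of the iron chelator positive control signal, with at least half of replicates also reaching 10%; inconclusive = mean and replicate majority disagree about reaching 10%; inactive = mean and most replicates under 10%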
CSC inhib: blocks cancer stem cells; cancer stem cell-like cells viability, luminescence; inhibition, % at 7.5 µM; 300,000 tested, 1.1% active; in the data active = inhibition above about 75%; inconclusive = no clear call, values can overlap the other calls; tested in HMLE shEcad cells
Beta cell apopt: blocks beta cell apoptosis | INS-1E cytokine-induced death, ATP luminescence, 48 h; percent of positive-control rescue, neutral wells zero | protection from apoptosis, % (no concentration beside the values) | 300,000 tested, 0.8% active;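 active = Every replicate reaches about 75%, or at least half do and their mean reaches it too, limit read from the data; inconclusive = At least half of replicates reach the limit but their mean does not; inactive = Under half of replicates reach the limit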;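 also: 0% = cytokine-treated negative control wells and 100% = positive control rescue; higher means more ATP so stronger rescue from cytokine killing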
T cruzi inh: blocks replication of Trypanosoma cruzi; AID 1885; 300,000 tested, 1.4% active; inhibition, % (no concentration beside the values); T. cruzi beta-gal in NIH3T3, luminescence, 90 h;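 active = mean inhibition across valid replicates above about 55%, limit read from the data; inconclusive = mean below that limit but half or more replicates reach it; inactive = mean below it, under half of replicates reach it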;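 also: signal also drops with host cell toxicity which is not excluded here; 0% = plate median of DMSO wells and 100% = zero luminescence signal; higher percent means less beta-gal luminescence so fewer parasites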
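assay system = mouse NIH/3T3 fibroblasts infected with β-gal-expressing T. cruzi Tulahuen C4 | input = 5,000 NIH/3T3 host cells per well | buffer or medium = DMEM plus 2% FBS | timing = 3 h host attachment, then at least 90 h co-culture | measured by = GalScreen luminescence, 60 min | evaluation = luminescence reflecting intracellular parasite burden, expressed as percent inhibition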
* hit, by the source's call; ? = inconclusive; / = no result shown.

SMILES	PfHsp90 set2	SKKanGAS inh	HIF activator	CSC inhib	Beta cell apopt	T cruzi inh
Cc1cc(C)nc(SCC(=O)Nc2ccc(Br)cn2)n1	1	0	0	-16	2	9
O=C(Nc1cccc(-c2csc(Nc3ccc(Cl)cc3)n2)c1)c1cc([N+](=O)[O-])cc(C(F)(F)F)c1	12	?	1	108*	32	21
CCC(C)(C)NC(=O)C(Sc1ccccc1)c1ccccc1 (stereo not drawn)	1	-7	0	-3	-2	-3
Fc1ccc(-c2cn3cc(C(F)(F)F)cc(Cl)c3n2)cc1	6	-2	1	1	-1	-3
CCOc1cc(CNCc2ccccc2)ccc1OCc1ccc(Cl)cc1	-20	7	-22	28	41	55*
O=C(O)CCCCCCCCc1cn(Cc2ccc(C(=O)c3ccccc3)cc2)nn1	/	18	1	61	20	56*
O=C(Nc1ccccc1C(F)(F)F)NC1(C(=O)N2CCOCC2)CCCCC1	26	/	/	/	/	/
COc1ccc(/C=N\NC(=O)c2cc(O)c(O)c(O)c2)cc1COc1ccc(C(=O)OCC(C)C)cc1	-19	90*	-8	50	2	14
Cc1ccc(NC(=O)C2CCCN(S(=O)(=O)c3ccc4[nH]c(=O)ccc4c3)C2)c(C)c1 (stereo not drawn)	10	-10	0	/	/	-3
CCN(CC)S(=O)(=O)c1cccc(C(=O)Nc2nc3cc4c(cc3s2)OCCO4)c1	-16	71*	0	39	6	30
CCOC(=O)C1CCCC12Nc1cccc3cccc(c13)N2 (stereo not drawn)	-31	/	/	/	/	/
CCCCC(CC)C(=O)Nc1ccc(C)c(O)c1 (stereo not drawn)	-22	10	0	-9	-2	14
CCC(=O)Nc1nc2ccccc2n1CCN1CCOCC1	12	-3	1	-19	/	-2
CN(C)CCCNS(=O)(=O)c1ccc(NC2CCCCCC2)c([N+](=O)[O-])c1	-6	4	0	0	85*	46
O=C(/C=C(\c1ccc(Cl)cc1)n1cncn1)c1ccc(Cl)cc1	3	-8	0	24	5	65*
O=[N+]([O-])c1ccc(Cl)c2cccnc12	-1	-2	-21	-16	3	-9
CN1CCN(S(=O)(=O)c2cnccc2N2CCN(c3cccc(Cl)c3)CC2)CC1	47	-6	0	-13	-1	56*
COc1ccc(-c2cn(CCc3c[nH]c4ccccc34)nn2)cc1	15	-4	1	96*	1	-9
O=C(CNC(=O)c1ccc(Br)cc1)NCc1cccnc1	41	-3	-1	-15	-3	-20
COc1cc2c(C)nc3c(c(C)nn3-c3ccccc3)c2cc1OC	-3	-19	0	-2	-7	?
COc1cccc(F)c1C(C[N+](=O)[O-])c1c(N)n(C)c(=O)n(C)c1=O (stereo not drawn)	103*	-5	0	71	97*	-2
COc1cccc(C(=O)N2CCC(C(=O)N3CCN(C)CC3)CC2)c1	10	2	1	/	/	-13
c1ccc(C2(Cn3ccc4ccccc43)OCCO2)cc1	/	12	1	11	114*	-12
NC(=O)CC(NC(=O)c1ccc(Br)cc1)c1ccc(N2CCCCCCC2)c([N+](=O)[O-])c1 (stereo not drawn)	-2	46	-1	131*	1	21
COc1cc2oc3cc(C#Cc4ccc(N)cc4)ccc3c(=O)c2cc1OC	-3	58*	-2	4	68	-9
SMILES	PfHsp90 set2	SKKanGAS inh	HIF activator	CSC inhib	Beta cell apopt	T cruzi inh
O=Cc1cc2ccccc2nc1SCc1ccc(Cl)cc1	/	51*	0	88*	25	-5
CC[C@H](C)[C@H]1CNC(=S)N1CC1CCN(CCCC2CCCC2)CC1	6	/	/	/	/	/
O=C1NC(=O)N2CCSC2(Cc2ccccc2)N1 (stereo not drawn)	-16	/	/	/	/	/
CCOc1ccccc1NC(=O)c1cccc(N2C(=O)CCC2=O)c1	-16	5	-1	-8	-2	-9
CN(C)c1nc(-c2ccccc2)ncc1S(=O)(=O)c1ccccc1	11	-16	0	-12	-13	17
CCn1cc(CN2CCCC(C(=O)c3ccc(-c4ccccc4)cc3)C2)cn1 (stereo not drawn)	10	8	0	25	/	65*
COc1c2c(cc(O)c1C(C)=O)OC(C)(C)C=C2	6	/	/	/	/	/
Cc1cccc2nc(CSc3ccccc3N)cn12	-4	-12	-2	-2	4	-17
CC(C)NC1(C#N)CCN(Cc2ccccc2)CC1	5	/	/	/	/	/
CCc1noc(C)c1C(=O)Nc1cc(Cl)ccc1N1CCCC1	/	-2	0	-6	3	-10
CCn1c2ccccc2c2cc(/C=N/O)ccc21	-53	12	1	-15	-4	-12
CC(=O)Nc1ccc(C(=O)OCc2ccccc2Cl)cc1	-20	4	0	8	-1	-7
CCc1ccn2cc(-c3ccc4c(c3)OCO4)nc2c1	27	47	-1	78*	21	4
CCC1=NN(C(=O)c2cccc(Br)c2)C(O)(c2ccc(Br)cc2)C1 (stereo not drawn)	14	71*	0	105*	?	5
CC(C)c1ccc(-n2c(-c3ccccc3)c[n+]3c2CCc2ccccc2-3)cc1	28	-11	-2	/	/	67*
CCOC(=O)/C(=N\Nc1ccccc1)c1csc(Nc2ccc(C)cc2)n1	-12	3	0	74	5	60*
CCCn1c(Oc2ccccc2)nc2c1c(=O)n(C)c(=O)n2C	7	25	0	-17	3	-6
O=C(/C=C/c1ccc2c(c1)OCO2)NCCSCc1c(Cl)cccc1Cl	-68	28	/	98*	-1	15
Cc1nn(-c2ccccc2)c2c1C(c1ccc(O)c(O)c1)N1C(=N2)C(Nc2ccccc2)=Nc2ccccc21 (stereo not drawn)	-4	88*	0	90*	15	51
Cc1ccc(C2C(/C=C3/SC(=S)NC3=O)=C(c3cccs3)Oc3ccccc32)cc1 (stereo not drawn)	-7	113*	0	108*	18	-12
N#Cc1ccc(-c2csc(NNC(=O)c3ccccc3)n2)cc1	/	17	0	-1	79*	/
Cc1cccc(N2C(=O)CC(c3ccc(F)cc3)C3=C2COC3=O)c1 (stereo not drawn)	/	3	0	-3	-7	-1
N#Cc1ccc(C(=O)Nc2nnc(-c3cccs3)o2)cc1	-43	52*	0	22	/	35
